Experimental data: ChEMBL document CHEMBL1124929, “Indolo[2,1-a]isoquinolines. Syntheses, steroid hormone receptor binding affinities, and cytostatic activity” (1990)

Columns and labels:
MCF7 [1] = experiment: Effect on hormone-dependent MCF-7 human breast cancer cell proliferation at 1x10E-5 M; assay type: functional
In short: (§1)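 Cells were plated at about 2 × 10⁴ per well in six-well dishes. MCF-7 cells were grown in modified improved MEM with 5% NCS, switched to charcoal-treated NCS two weeks before the test, and exposed for 5 days with a re-dose on day 4. MDA-MB 231 cells were grown in McCoy 5a with 10% NCS and exposed for 2 days. Compounds were given 1 day after plating in 0.1% DMSO, with DMSO-matched controls. Read-out was cell number as % T/C, mean of three experiments with six dishes.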

[2] = biological target: T1, Estrogen receptor (Mus musculus) (UniProt O08537+P19785); experiment: (§2) Estrogenic activity in uterotrophic assay in immature mice at 250 ug subcutaneous dose; assay type: functional
T1 sequence (O08537 whole entry, looked up): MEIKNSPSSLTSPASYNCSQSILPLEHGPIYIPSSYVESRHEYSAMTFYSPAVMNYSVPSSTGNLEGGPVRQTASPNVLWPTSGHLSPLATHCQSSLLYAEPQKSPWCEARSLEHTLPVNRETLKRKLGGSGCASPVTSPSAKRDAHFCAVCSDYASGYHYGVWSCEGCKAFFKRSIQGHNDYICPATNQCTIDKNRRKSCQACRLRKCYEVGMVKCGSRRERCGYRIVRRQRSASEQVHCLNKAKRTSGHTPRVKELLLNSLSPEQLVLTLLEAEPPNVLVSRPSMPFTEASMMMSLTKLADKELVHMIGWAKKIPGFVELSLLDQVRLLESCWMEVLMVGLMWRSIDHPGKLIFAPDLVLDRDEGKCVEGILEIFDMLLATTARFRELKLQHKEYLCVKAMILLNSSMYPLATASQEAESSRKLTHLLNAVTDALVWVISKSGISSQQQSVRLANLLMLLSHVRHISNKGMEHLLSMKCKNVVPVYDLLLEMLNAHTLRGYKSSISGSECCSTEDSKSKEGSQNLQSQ
T1 sequence (P19785 whole entry, looked up): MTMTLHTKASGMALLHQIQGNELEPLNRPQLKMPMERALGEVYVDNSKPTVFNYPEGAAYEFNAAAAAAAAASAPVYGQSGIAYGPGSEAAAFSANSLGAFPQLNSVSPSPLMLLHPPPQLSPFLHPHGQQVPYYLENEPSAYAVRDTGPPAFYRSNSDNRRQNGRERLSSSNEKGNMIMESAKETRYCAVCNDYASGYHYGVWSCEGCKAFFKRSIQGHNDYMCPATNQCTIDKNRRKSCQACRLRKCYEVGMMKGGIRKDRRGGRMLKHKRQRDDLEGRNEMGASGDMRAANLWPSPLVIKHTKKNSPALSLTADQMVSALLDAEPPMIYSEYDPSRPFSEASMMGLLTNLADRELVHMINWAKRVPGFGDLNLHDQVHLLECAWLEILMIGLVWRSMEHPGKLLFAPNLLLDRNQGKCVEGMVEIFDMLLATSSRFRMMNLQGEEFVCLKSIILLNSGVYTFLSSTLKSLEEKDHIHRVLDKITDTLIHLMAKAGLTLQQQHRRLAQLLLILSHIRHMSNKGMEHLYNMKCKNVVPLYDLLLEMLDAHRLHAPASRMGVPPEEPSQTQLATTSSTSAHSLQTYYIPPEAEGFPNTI
In short: (§3)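 Immature female NMRI mice, 20 days old, in groups of 6-10, were dosed sc once daily for three consecutive days. Compounds were given in PEG/0.9% saline 1:1; vehicle controls were included. Animals were killed 24 h after the last dose. Uteri were fixed in Bouin solution and the effect was taken as uterine dry weight (mg)/body weight (g) ×100, given as mean ± SD.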

[3] = biological target: T1, Estrogen receptor (Mus musculus); experiment: (§4) Estrogenic activity in uterotrophic assay in immature mice at 50.0 ug subcutaneous dose; assay type: functional; in short: as §3
MDA-MB-231 [4] = experiment: Cytostatic effect on hormone-independent MDA-MB 231 human breast cancer cell proliferation at5x10E-6M; assay type: functional; in short: as §1
[5] = biological target: T2, Androgen receptor (Mus musculus) (UniProt P19091); experiment: Inhibition of seminal vesicle weight in intact mice at 100 ug
T2 sequence (whole entry): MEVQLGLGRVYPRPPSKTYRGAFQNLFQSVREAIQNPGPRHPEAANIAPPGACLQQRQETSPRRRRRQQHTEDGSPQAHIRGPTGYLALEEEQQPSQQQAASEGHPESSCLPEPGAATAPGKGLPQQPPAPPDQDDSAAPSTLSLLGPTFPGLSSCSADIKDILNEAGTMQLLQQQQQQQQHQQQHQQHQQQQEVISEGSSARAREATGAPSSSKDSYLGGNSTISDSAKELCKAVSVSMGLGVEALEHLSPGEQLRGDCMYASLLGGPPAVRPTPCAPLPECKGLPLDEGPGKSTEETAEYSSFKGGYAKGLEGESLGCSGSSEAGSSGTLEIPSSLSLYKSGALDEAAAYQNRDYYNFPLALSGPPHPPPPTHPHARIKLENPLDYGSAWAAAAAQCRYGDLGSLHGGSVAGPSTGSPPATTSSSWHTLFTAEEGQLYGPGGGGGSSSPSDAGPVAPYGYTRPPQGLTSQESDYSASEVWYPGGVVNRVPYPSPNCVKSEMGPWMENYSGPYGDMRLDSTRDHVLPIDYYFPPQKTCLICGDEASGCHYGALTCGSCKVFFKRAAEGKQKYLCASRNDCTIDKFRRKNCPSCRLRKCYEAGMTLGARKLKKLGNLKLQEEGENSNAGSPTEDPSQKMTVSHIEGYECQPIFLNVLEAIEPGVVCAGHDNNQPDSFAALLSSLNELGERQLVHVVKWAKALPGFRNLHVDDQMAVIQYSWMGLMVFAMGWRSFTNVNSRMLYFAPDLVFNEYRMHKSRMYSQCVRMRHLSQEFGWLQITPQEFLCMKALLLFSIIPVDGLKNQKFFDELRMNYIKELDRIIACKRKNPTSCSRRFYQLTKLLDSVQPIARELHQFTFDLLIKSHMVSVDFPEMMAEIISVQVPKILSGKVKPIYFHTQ

MCF7 [6] = experiment: Effect on [3H]thymidine incorporation into MCF-7 human breast cancer cells at 1x10E-6M; assay type: functional
In short: (§5)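 Cells were seeded at ~2 × 10⁴ per well, treated from the next day in 0.1% DMSO, with DMSO controls. MCF-7 cells were held in charcoal-stripped NCS for 2 weeks, treated for 5 days and re-dosed on day 4. MDA-MB 231 cells were grown in McCoy 5a/10% NCS and treated for 2 days. At the end, 1 µCi [³H]thymidine per well was added for 2 h. Result is % T/C, mean of three experiments × six dishes.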

[7] = biological target: T1, Estrogen receptor (Mus musculus); experiment: (§6) Estrogenic activity in uterotrophic assay in immature mice at 10.0 ug subcutaneous dose; assay type: functional; in short: as §3
[8] = biological target: Estrogen receptor (Bos taurus) (UniProt Q9XSB5+P49884); experiment: Relative binding affinity(RBA) for 50% displacement of [3H]-estradiol from Estrogen receptor compared to 17-beta-estradiol; assay type: protein assay
In short: (§7)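 Receptor source was calf uterine cytosol (105000g supernatant, 3 mg/mL protein in assay). Buffers were Tris/EDTA pH 7.4, with NaN₃ for ER, molybdate/glycerol for AR, and sucrose for PR. Tracers were 1 nM [³H]estradiol, [³H]mibolerone or [³H]Org 2058. Incubation was at 0–4 °C for 16 h (ER) or 2 h (AR, PR), with 4–6 competitor concentrations. Nonspecific binding used 2 µM of the unlabeled hormone. Separation was by dextran-coated charcoal. RBA is the ratio of IC50 values for hormone and compound ×100, mean of two triplicate experiments.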

MCF7 [9] = experiment: Effect on [3H]thymidine incorporation into MCF-7 human breast cancer cells at 1x10E-5 M; assay type: functional; in short: as §5
MDA-MB-231 [10] = experiment: Cytostatic effect on hormone-independent MDA-MB 231 human breast cancer cell proliferation at 1x10E-5 M; assay type: functional; in short: as §1
[11] = biological target: T2, Androgen receptor (Mus musculus); experiment: Relative effect on seminal vesicle weight in adult and castrated mice at 10 ug dose; assay type: functional, tissue-based
In short: (§8)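 Adult male mice, 23–25 g, six per group, were used intact or castrated via the scrotal route under ether 5 days before the test. Castrates received 0.3 mg testosterone propionate daily. Compounds were injected daily in olive oil for nine days. Seminal vesicles were taken 24 h later, fixed in Bouin solution, dried overnight at 100 °C and weighed. Result is organ mg/body g ×100; % inhibition = [1 − treated/control] × 100.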

[12] = biological target: T1, Estrogen receptor (Mus musculus); experiment: as §2; assay type: functional; in short: as §3; remark: listed apart in the source
Bos taurus = species on record: Bos taurus; experiment: Relative binding affinity(RBA) as ratio of progesterone and compound required to displace [3H]-org 2058 binding to Progesterone receptor by 50%; in short: as §7
[13] = biological target: T2, Androgen receptor (Mus musculus); experiment: Inhibition of seminal vesicle weight in intact mice at 10.0 ug
[14] = biological target: T2, Androgen receptor (Mus musculus); experiment: Relative effect on seminal vesicle weight in adult and castrated mice at 100 ug dose; assay type: functional, tissue-based; in short: as §8
[15] = biological target: T1, Estrogen receptor (Mus musculus); experiment: as §4; assay type: functional; in short: as §3; remark: listed apart in the source
[16] = biological target: T1, Estrogen receptor (Mus musculus); experiment: (§9) Estrogenic activity in uterotrophic assay in immature mice at 2 ug subcutaneous dose; assay type: functional; in short: as §3
MDA-MB-231 [17] = experiment: Effect on [3H]thymidine incorporation into MDA-MB 231 human breast cancer cells at 5x10E-6M; assay type: functional; in short: as §5
[18] = biological target: T1, Estrogen receptor (Mus musculus); experiment: as §6; assay type: functional; in short: as §3; remark: listed apart in the source
[19] = biological target: T1, Estrogen receptor (Mus musculus); experiment: Inhibition of 0.4 ug estrone-stimulated uterine growth in mice at 2 ug subcutaneous dose; assay type: functional
In short: (§10)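 Immature 20-day-old female NMRI mice received sc injections on three consecutive days. Each injection held 0.4 µg estrone plus the compound in PEG/saline 1:1. […] Significance was tested by Mann-Whitney U test.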

MDA-MB-231 [20] = experiment: Effect on [3H]-thymidine incorporation into MDA-MB 231 human breast cancer cells at 1x10E-6M; assay type: functional; in short: as §5
[21] = biological target: T2, Androgen receptor (Mus musculus); experiment: Inhibition of seminal vesicle weight in intact mice at 10.0 ug; remark: listed apart in the source
[22] = biological target: T3, Androgen Receptor (Bos taurus) (UniProt Q5EM59); experiment: Relative binding affinity(RBA) for 50% displacement of [3H]mibolerone from Androgen receptor compared to testorone; in short: as §7
T3 sequence (whole entry): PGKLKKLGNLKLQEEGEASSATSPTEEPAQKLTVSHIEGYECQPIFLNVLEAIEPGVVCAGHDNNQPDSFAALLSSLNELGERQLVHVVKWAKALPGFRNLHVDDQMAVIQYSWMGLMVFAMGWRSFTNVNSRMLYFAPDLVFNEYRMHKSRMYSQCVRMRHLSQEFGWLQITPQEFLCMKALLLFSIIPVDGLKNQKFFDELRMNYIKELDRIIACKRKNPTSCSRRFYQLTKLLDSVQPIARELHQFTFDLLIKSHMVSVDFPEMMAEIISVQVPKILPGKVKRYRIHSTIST

[23] = biological target: T2, Androgen receptor (Mus musculus); experiment: Relative effect on seminal vesicle weight in adult and castrated mice at 1000 ug dose; assay type: functional, tissue-based; in short: as §8
[24] = biological target: T1, Estrogen receptor (Mus musculus); experiment: as §9; assay type: functional; in short: as §3; remark: listed apart in the source
MDA-MB-231 [25] = experiment: Cytostatic effect on hormone-independent MDA-MB 231 human breast cancer cell proliferation at 1x10E-6M; assay type: functional; in short: as §1
MDA-MB-231 [26] = experiment: Effect on [3H]thymidine incorporation into MDA-MB 231 human breast cancer cells at 1x10E-5 M; assay type: functional; in short: as §5
[27] = biological target: T1, Estrogen receptor (Mus musculus); experiment: (§11) Estrogenic activity in uterotrophic assay in immature mice at 40.0 ug subcutaneous dose; assay type: functional; in short: as §3
[28] = biological target: T1, Estrogen receptor (Mus musculus); experiment: as §11; assay type: functional; in short: as §3; remark: listed apart in the source
[29] = biological target: T1, Estrogen receptor (Mus musculus); experiment: Inhibition of 0.4 ug estrone-stimulated uterine growth in mice at 40.0 ug subcutaneous dose; assay type: functional; in short: as §10
[30] = biological target: T1, Estrogen receptor (Mus musculus); experiment: (§12) Estrogenic activity in uterotrophic assay in immature mice at 125 ug subcutaneous dose; assay type: functional; in short: as §3
MCF7 [31] = experiment: Effect on hormone-dependent MCF-7 human breast cancer cell proliferation at 1x10E-6M; assay type: functional; in short: as §1
[32] = biological target: T1, Estrogen receptor (Mus musculus); experiment: as §12; assay type: functional; in short: as §3; remark: listed apart in the source
[33] = biological target: T1, Estrogen receptor (Mus musculus); experiment: Inhibition of 0.4 ug estrone-stimulated uterine growth in mice at 125 ug subcutaneous dose; assay type: functional; in short: as §10

SMILES | T/C (MCF7 [1]) [%] | T/C (MCF7 [6]) [%] | RBA [8] | T/C (MCF7 [9]) [%] | T/C (MDA-MB-231 [10]) [%] | RBA (Bos taurus) | Effect [16] | inhibition [19] [%] | RBA [22] | Effect [24] | T/C (MDA-MB-231 [25]) [%] | T/C (MDA-MB-231 [26]) [%] | other results
CC(=O)Oc1ccc2c(c1)CC(C)n1c-2cc2cc(OC(C)=O)ccc21 (stereo unspecified) | 7 | 36 | 12 | 2 | 5 | 0.01 | 21.2 | -8 | 0.2 | 52.6 | 78 | 5 | Effect [2]: 72.2; Effect [3]: 53.3; T/C (MDA-MB-231 [4]): 10%; inhibition [5]: 27%; Effect [7]: 56; Relative seminal vesicle weight [11]: 195; Effect [12]: 61.1; inhibition [13]: 1%; Relative seminal vesicle weight [14]: 145; Effect [15]: 61.2; T/C (MDA-MB-231 [17]): 10%; Effect [18]: 26.3; T/C (MDA-MB-231 [20]): 65%; inhibition [21]: 1%; Relative seminal vesicle weight [23]: 45.2
CCC1Cc2cc(OC(C)=O)ccc2-c2c(C=O)c3cc(OC(C)=O)ccc3n21 (stereo unspecified) | 13 | 41 | 4.6 | 3 | 14 | < 0.01 | 14.5 | 19.6 | 0.03 | 48.2 | 75 | 7 | Effect [27]: 54.7; Effect [28]: 38.2; inhibition [29]: 2.6%; Effect [30]: 56; T/C (MCF7 [31]): 55%; Effect [32]: 54.7; inhibition [33]: 2.7%
